From the array DNA melting data of Ke et al. (doi:10.1101/2024.01.08.574731)

What was measured:
[1] = melting temperature; fluorescence melt of hairpins on a sequencing array, two-state fit, raised by 9.35 °C to match UV melts; conditions: sodium 0.088 M
Procedure, shortened: (§1)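 In 50 mM Na-HEPES pH 8.0 containing 25 mM NaCl, hairpins from the library on a sequenced MiSeq flow cell were imaged for Cy3 fluorescence at 2.5 °C steps up to 60 °C, with Cy3 and quencher oligos annealed. After normalisation to pre-quench Cy3 and to control constructs, two-state fits with bootstrapping gave melting temperature and folding enthalpy. Four replicates were combined by inverse-variance weighting, and fitted temperatures were shifted up by 9.35 °C to match UV melts.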

[2] = folding enthalpy; higher = less favourable; fluorescence melt of hairpins on a sequencing array, two-state fit; conditions: sodium 0.088 M
Procedure, shortened: as §1

Sequence | Tm [1] | folding enthalpy [2]
GTTAATGGAAACGTTAAC (((((.(....).))))) | 35.7 °C | -29.2 kcal/mol
GGCTGCGAAAGCAACGCC ((((((....)))..))) | 56.6 °C | -22.1 kcal/mol
GGTCGAGGAAACTTGGCC ((.(.((....)).).)) | 42.4 °C | -25.3 kcal/mol
CGTTGTCGGAAACGAACG (((..(((....)))))) | 35.1 °C | -11.6 kcal/mol
GCTCTCGGAAACGAGAAC (.(((((....))))).) | 41.8 °C | -16 kcal/mol
GTGGGTGGAAACACCTGC (..((((....))))..) | 43 °C | -14.7 kcal/mol
GGTCCCGAAAGGGAACC ((((((....))).))) | 60.5 °C | -18.5 kcal/mol
GCCGTCGAAAGACTCGGC ((((((....)))..))) | 48.8 °C | -23.8 kcal/mol
GTGCACGCGAAAGCGCAC (((..(((....)))))) | 56.3 °C | -15.4 kcal/mol
GCTAGAGAAATCTAGC ((((((....)))))) | 50.3 °C | -30.4 kcal/mol
GTGCGCGAAAGCGGGCAC ((((((....)))..))) | 60.7 °C | -15.9 kcal/mol
GATCCGTGGCCGGATC ((((((....)))))) | 57.7 °C | -39.1 kcal/mol
GCGGTAGTCCGC ((((....)))) | 58.8 °C | -21.9 kcal/mol
GCGAACGGAAACGTTTGC ((.((((....)))).)) | 56.4 °C | -46.8 kcal/mol
GAGACCGAAAGGTCCTC ((((((....))).))) | 53.6 °C | -10.4 kcal/mol
GGACATCCGAAAGGATCC (((..(((....)))))) | 29.3 °C | -12.6 kcal/mol
GGGTATGAAAATACCC ((((((....)))))) | 57.6 °C | -35.4 kcal/mol
GCGGCGGCCGC ((((...)))) | 61.3 °C | -22.6 kcal/mol
GGGCAGCCGAAAGGCCCC (((..(((....)))))) | 48.1 °C | -15.1 kcal/mol
GATCTCACGAAAGTGATC (((..(((....)))))) | 30.2 °C | -9.7 kcal/mol
GATCTGTTGACAGATC ((((((....)))))) | 53.1 °C | -43.8 kcal/mol
GATTAACGAAAGTTGATC (((.(((....))).))) | 44 °C | -35.2 kcal/mol
GCGGAGGGAAACCTCCAC (.(((((....))))).) | 45.7 °C | -15.4 kcal/mol

Sequence | Tm [1] | folding enthalpy [2]
GATCCTTGCAGGATC ((((((...)))))) | 57.9 °C | -33.7 kcal/mol
GGAGCGCGAAAGCGTTCC (((.(((....))).))) | 67.6 °C | -35 kcal/mol
GCGGTGTCGAAAGACCGC (((..(((....)))))) | 58.9 °C | -30.4 kcal/mol
GTAGCCGAAAGGCCTTAC ((((((....)))..))) | 33.5 °C | -9.41 kcal/mol
GAGTTGGGAAACCAACCC (.(((((....))))).) | 40.5 °C | -13.8 kcal/mol
GCCCGGCGAAAGCCCAGC ((..(((....)))..)) | 32.7 °C | -9.79 kcal/mol
GTATAACGAAAGTTTTAC (((.(((....))).))) | 34.7 °C | -20.8 kcal/mol
GCTCGCCGAAAGGCCAGC (((.(((....))).))) | 50.5 °C | -18.1 kcal/mol
GGCATCGGAAACGGTGCC ((((.((....)).)))) | 60.5 °C | -29.8 kcal/mol
GGGTATGGAAACATACCC (((((((....))))))) | 62.6 °C | -44 kcal/mol
GCCAACGAAAGTTCCGGC ((((((....)))..))) | 36.3 °C | -20.6 kcal/mol
GGTGCGCCGAAAGGCACC (((..(((....)))))) | 51.6 °C | -13.2 kcal/mol
GTACTACGAAAGTACTAC (((.(((....))).))) | 38.6 °C | -17.8 kcal/mol
CGCTCGGAAACGAGAGCG ((((((....)))..))) | 52.2 °C | -25.7 kcal/mol
TACCGGAAACGGTA (((((....))))) | 50.2 °C | -16 kcal/mol
CGCACACGGAAACGTGCG (((..(((....)))))) | 52.9 °C | -22 kcal/mol
GATCCGCAACGGATC ((((((...)))))) | 55.8 °C | -33 kcal/mol
GCTAGTCCGAAAGGAAGC (((..(((....)))))) | 30 °C | -16.1 kcal/mol
GATCCTAGAAAGGATC ((((((....)))))) | 48.5 °C | -30.6 kcal/mol
GCAACGGCGAAAGCCTGC (((..(((....)))))) | 47 °C | -15.2 kcal/mol
GGTCACGGAAACACGACC ((((..(....)..)))) | 34.5 °C | -18.5 kcal/mol
GAGGTAACGAAAGTTCTC (((..(((....)))))) | 29 °C | -11.1 kcal/mol
GCGTTGCGAAAGCCATGC ((.(.((....)).).)) | 40.2 °C | -25.4 kcal/mol
